The nature of data set [1]: Increase in cytoplasmic calcium influx in Sprague-Dawley rat CGN cells by FLIPR. Type of data set: cell-based. The essentials: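 Cytoplasmic Ca2+ in cerebellar granule cells was followed by fluo-3 fluorescence, with basal fluorescence (about 4000 units) subtracted. The response is the integrated fluorescence area under the curve, plotted against compound concentration.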

Data set [2] is described as follows: Cytotoxicity against mouse Neuro2a cells. Conditions: read-out: LD50 (the source's name). Type of data set: cell-based, N2a.
A short description of data set [3]: Cytotoxicity in Sprague-Dawley rat CGN cells assessed as LDH release after 2 hrs. Type of data set: cell-based. An outline of the steps: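 Rat cerebellar granule cells, 11-13 days in culture, exposed 2 h to the compound across a concentration range. LDH efflux into the culture medium was measured, and pEC50 was taken from concentration-response curves. Two separate experiments, each in triplicate, mean ± SEM.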
(In general: LDH leaks from cells whose membrane has failed.)

Data set [4] concerns Carassius auratus. The experiment in a line: Ichthyotoxicity against Carassius auratus. The conditions noted are these: in vivo. Type of data set: organism-based.
A short description of data set [5]: Increase in extracellular acidification rate in Sprague-Dawley rat CGN cells by cytosensor microphysiometer. Type of data set: cell-based. The essentials: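 Cerebellar granule neurons were cultured on porous polycarbonate membranes, and extracellular acidification rate was monitored by microphysiometry over a range of concentrations. Peak acidification rate is expressed as percent of basal proton efflux. Two separate experiments, each in duplicate, mean ± SEM.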

Data set [6] can be described thus: Cytotoxicity in Sprague-Dawley rat CGN cells assessed as LDH release at 100 nM after 2 hrs in presence of 1 uM tetrodotoxin. Type of data set: cell-based. Conditions: 0.1 µM.
The nature of data set [7]: Increase in extracellular acidification rate in Sprague-Dawley rat CGN cells at 100 nM by cytosensor microphysiometer. Type of data set: cell-based. Conditions: 0.1 µM.
Data set [8] is described as follows: Cytotoxicity in Sprague-Dawley rat CGN cells assessed as LDH release after 2 hrs in presence of 1 uM tetrodotoxin. Type of data set: cell-based.

The structures appear in SMILES notation.

Turning to `C=C1CC(=O)N[C@@H](C)C(=O)N(C)[C@@H](C(C)C)C(=O)NCC(=O)O[C@H](/C(C)=C/C(C)=C/C(C)(C)C)[C@H]1C`, the Activity entry in data set [1] was “Dose-dependent effect and tde”. Moreover, the CC50 in data set [2] was 10 µM.

For the compound `C=C1CC(=O)N[C@@H](C)C(=O)N(C)[C@@H](C(C)C)C(=O)NCC(=O)O[C@H](/C(C)=C/C(C)=C/C(C)(C)C)[C@@H]1C`, in data set [3] (read-out: EC50), the EC50 was found to be 8.1 µM. Besides, the Activity entry in data set [4] is “Non-toxic”; in data set [5] it was 5 µM; in data set [1] it was “Dose-dependent effect and tde”. For the same compound, the CC50 in data set [2] stood at 10 µM.

On to `C=C1CC(=O)N[C@@H](C)C(=O)N(C)[C@@H](C(C)C)C(=O)NCC(=O)O[C@@H](/C(C)=C/C(C)=C/C(C)(C)C)[C@H]1C`, for which, in data set [1], the Activity result is “Dose-dependent effect and tde”. Moreover, the CC50 in data set [2] was determined as 5 µM.

`C=C1CC(=O)N[C@@H](C)C(=O)N(C)[C@@H](C(C)C)C(=O)NCC(=O)O[C@@H](/C(C)=C/C(C)=C/C(C)(C)C)[C@@H]1C` [ANTILLATOXIN]: the Activity entry in data set [6] is “Non-toxic”; in data set [4], 0.1 µM; in data set [5], 0.041 µM; in data set [1], “Dose-dependent effect and tde”; in data set [7] it was 300%; in data set [8] it was “Non-toxic”. Moreover, the EC50 in data set [3] (read-out: EC50) was 0.042 µM; in data set [3] (read-out: pEC50 (converted)), 0.0457 µM. Further, in data set [2], the CC50 amounted to 0.18 µM.

The values above are taken from ChEMBL document CHEMBL1151165, “Characterization of the preferred stereochemistry for the neuropharmacologic actions of antillatoxin” (J Nat Prod, 2004).
